Data on 25 molecules can be found in ChEMBL document CHEMBL4699614, “Design, synthesis and biological evaluation of novel osthole-based derivatives as potential neuroprotective agents” (Bioorg Med Chem Lett, 2020).

Assay [1] has as its system SH-SY5Y. Kind of assay: Neuroprotection against H202-induced oxidative stress in human SH-SY5Y cells assessed as increase in cell viability at 10 uM by MTT assay. The assay is classed as functional. The essentials: (§1)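 SH-SY5Y cells were given one of two insults: H2O2-induced oxidative stress, with cell viability read by MTT, or oxygen glucose deprivation (OGD)-induced cell damage. Compounds were tested at 10 µM, and the result is expressed as percent neuroprotection.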
On the technique in general: Tetrazolium assays rely on reduction of a dye to a coloured formazan, in cell work by metabolically active cells.

The test system of assay [2] is SH-SY5Y. Kind of assay: Neuroprotective activity against oxygen-glucose deprivation-induced toxicity in human SH-SY5Y cells assessed as increase in cell viability at 10 uM by MTT assay. The assay is classed as functional. The gist of the method: as §1
In assay [3] the test system is SH-SY5Y. Put plainly: Neuroprotection against oxygen-glucose deprivation-induced toxicity in human SH-SY5Y cells assessed as cytoprotection by MTT assay. The assay is classed as functional, cell-based. The gist of the method: (§2)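 SH-SY5Y cells were exposed to H2O2 or to oxygen glucose deprivation (OGD) cytotoxicity. EC50 was defined as the concentration giving 50% protective effect relative to the control group. Values are averages of three independent experiments, given as mean ± SEM.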

For assay [4], the system named is SH-SY5Y. Kind of assay: Neuroprotection against H202-induced toxicity in human SH-SY5Y cells assessed as cytoprotection by MTT assay. In kind it is functional, cell-based. The gist of the method: as §2
The next assay deals with RAW264.7. Kind of assay: Inhibition of LPS-induced NO production in mouse RAW264.7 cells assessed as NO production activity at 10 uM by Griess reagent based assay. The assay is classed as functional. (In general: Griess reagent forms a coloured azo dye with nitrite.)
Assay [5] relates to SH-SY5Y. Put plainly: Neuroprotective activity against human SH-SY5Y cells assessed as Abeta42-induced cytotoxicity at 1 uM by MTT assay. The assay is classed as functional.
Assay [6] deals with SH-SY5Y. Kind of assay: Neuroprotective activity against human SH-SY5Y cells assessed as Abeta42-induced cytotoxicity at 10 uM by MTT assay. The assay is classed as functional.
Assay [7] deals with SH-SY5Y. Put plainly: Neuroprotective activity against oxygen-glucose deprivation-induced toxicity in human SH-SY5Y cells assessed as increase in cell viability at 1 mM by MTT assay. The assay is classed as functional.
The test system of assay [8] is SH-SY5Y. Kind of assay: Neuroprotection against H202-induced oxidative stress in human SH-SY5Y cells assessed as increase in cell viability at 1 mM by MTT assay. In kind it is functional.
Assay [9] relates to SH-SY5Y. Kind of assay: Neuroprotective activity against human SH-SY5Y cells assessed as Abeta42-induced cytotoxicity at 30 uM by MTT assay. The assay is classed as functional.

Structures are written as SMILES. Calls of active or inactive are those of the source.

For the molecule `CC(C)=CCc1c(OC(=O)NC2CCCCC2)ccc2ccc(=O)oc12`, in the assay on SH-SY5Y [1], the Activity stood at 13%.

With `CC(C)=CCc1c(OCC(=O)Nc2ccc(N3CCOCC3)cc2)ccc2ccc(=O)oc12`, the figures for the Activity in the assay with SH-SY5Y [2] and in the assay on SH-SY5Y [1] were 13.2% and 39.5%, respectively.

Regarding `CC(C)=CCc1c(OCC(=O)Nc2ccc(N3CCNCC3)cc2)ccc2ccc(=O)oc12`, the Activity worked out at 8.4% in the assay on SH-SY5Y [2] and 22.5% in the assay with SH-SY5Y [1].

The EC50 is the concentration that produces a half-maximal response. Consider `COc1ccc(CNC(=O)Oc2ccc3ccc(=O)oc3c2CC=C(C)C)cc1`, for which the Activity is 35% in the assay with SH-SY5Y [2] and 28.7% in the assay on SH-SY5Y [1]. In addition, the half-maximal effective concentration (EC50) in the assay with SH-SY5Y [3] is 23.3 µM; with SH-SY5Y [4], above 100 µM. In addition, the “Residual NO production” value with RAW264.7 is listed as 77.4%.

As to `CC(C)=CCc1c(OCC(=O)Nc2ccc(N3CCCCC3)cn2)ccc2ccc(=O)oc12`, the figures for the Activity in the assay on SH-SY5Y [2] and in the assay with SH-SY5Y [1] were 16.8% and 32.7%, respectively.

In the case of `CC(C)=CCc1c(OCC(=O)N2CCNCC2)ccc2ccc(=O)oc12`, the Activity came out at 28.2% with SH-SY5Y [2] and 29.2% in the assay on SH-SY5Y [1].

Regarding `CC(C)=CCc1c(OCC(=O)N2CCCC2)ccc2ccc(=O)oc12`, the Activity in the assay with SH-SY5Y [2] was 43.6%; in the assay on SH-SY5Y [1] it was 28%. Besides, the EC50 in the assay on SH-SY5Y [3] was 15.3 µM; in the assay with SH-SY5Y [4], 67.3 µM. Moreover, in the assay on RAW264.7, the “Residual NO production” value was determined as 75.4%.

Turning to `CC(C)(O)C1Cc2c(ccc3cc(-c4ccc(F)cc4)c(=O)oc23)O1` (stereo not drawn), the Activity was 23.5% in the assay with SH-SY5Y [2] and 21.3% in the assay on SH-SY5Y [1].

Take `CCN1CCN(C(=O)COc2ccc3ccc(=O)oc3c2CC=C(C)C)CC1`: the figures for the Activity in the assay with SH-SY5Y [2] and in the assay with SH-SY5Y [1] were 48% and 33.7%, respectively. For the same molecule, the EC50 in the assay on SH-SY5Y [3] was 12.5 µM; with SH-SY5Y [4], 29.8 µM. Besides, in the assay with RAW264.7, the “Residual NO production” value stood at 72.3%.

One may read the inhibition as the relative decrease from the control value, in per cent. As to `CC(C)=CCc1c(OCC(=O)Nc2ccc(N3CCCC3)cc2)ccc2ccc(=O)oc12`, the Activity is 63.4% with SH-SY5Y [2] and 47.7% with SH-SY5Y [1]. In the assay with SH-SY5Y [5], the inhibition at 1 µM is 47.8%. Also, the EC50 was found to be 5.62 µM in the assay with SH-SY5Y [3] and 11.9 µM with SH-SY5Y [4]. Also, the “Residual NO production” value with RAW264.7 is listed as 50.4%. In addition, in the assay with SH-SY5Y [6], the inhibition at 10 µM is 46.3%.

Regarding `CC(C)=CCc1c(OCC(=O)Nc2ccc(N3CCNCC3)cn2)ccc2ccc(=O)oc12`, the figures for the Activity in the assay on SH-SY5Y [2] and with SH-SY5Y [1] were 49.4% and 44.5%, respectively.

Consider `CC(C)(O)C1Cc2c(ccc3cc(-c4ccccc4)c(=O)oc23)O1` (stereo not drawn), for which the Activity turned out to be 23.2% with SH-SY5Y [2] and 19.7% with SH-SY5Y [1].

For the molecule `CC(C)(O)C1Cc2c(ccc3cc(-c4cccc(F)c4)c(=O)oc23)O1` (stereo not drawn), the values for the Activity in the assay on SH-SY5Y [2] and in the assay on SH-SY5Y [1] were 41.2% and 29%, respectively. Also, the EC50 stood at 18.8 µM in the assay with SH-SY5Y [3] and 75.9 µM in the assay with SH-SY5Y [4]. Moreover, in the assay on RAW264.7, the “Residual NO production” value was found to be 106.2%.

`CC(=O)N[C@@H](CS)C(=O)O` [ACETYLCYSTEINE]: the figures for the Activity in the assay with SH-SY5Y [7] and with SH-SY5Y [8] were 84.3% and 37.1%, respectively.

`CC(C)=CCc1c(OCC(=O)Nc2ccc(N3CCCC3)cn2)ccc2ccc(=O)oc12`: the Activity in the assay with SH-SY5Y [2] was determined as 58.2%; with SH-SY5Y [1] it was 45.2%.

On to `CC(C)=CCc1c(OCC(=O)Nc2ccc(N3CCCCC3)cc2)ccc2ccc(=O)oc12`, for which the Activity in the assay with SH-SY5Y [1] stood at 12.5%.

Consider `COc1cccc(-c2cc3ccc4c(c3oc2=O)CC(C(C)(C)O)O4)c1` (stereo not drawn), for which the Activity in the assay with SH-SY5Y [2] is on record as 42.8%; in the assay with SH-SY5Y [1] it was 31%. In addition, the half-maximal effective concentration (EC50) in the assay on SH-SY5Y [3] came to 13.3 µM; in the assay on SH-SY5Y [4], 30.4 µM. Besides, in the assay on RAW264.7, the “Residual NO production” value is 73.3%.

In the case of `Cc1ccc(-c2cc3ccc4c(c3oc2=O)CC(C(C)(C)O)O4)cc1` (stereo not drawn), the Activity in the assay with SH-SY5Y [1] turned out to be 18.2%.

Consider `COc1ccc2ccc(=O)oc2c1CC=C(C)C` [OSTHOLE], for which the Activity in the assay with SH-SY5Y [2] was found to be 28.6%; with SH-SY5Y [9] it was 37.1%. Moreover, in the assay on SH-SY5Y [5], the result was inactive. For the same molecule, the concentration for a half-maximal effect (EC50) with SH-SY5Y [3] came out at 26.4 µM; in the assay on SH-SY5Y [4], 33.3 µM. Moreover, the “Residual NO production” value in the assay with RAW264.7 came out at 85.6%.

For the molecule `CC(C)=CCc1c(OCC(=O)N2CCOCC2)ccc2ccc(=O)oc12`, the Activity in the assay on SH-SY5Y [2] amounted to 23.2%; with SH-SY5Y [1], 31.5%. For the same molecule, the 50% effective concentration (EC50) was above 100 µM with SH-SY5Y [3] and 27.5 µM in the assay on SH-SY5Y [4]. In addition, the “Residual NO production” value in the assay on RAW264.7 is 74.1%.

For `CC(C)(O)C1Cc2c(ccc3cc(-c4ccccc4F)c(=O)oc23)O1` (stereo not drawn), the Activity with SH-SY5Y [2] came to 37.2%; with SH-SY5Y [1], 36.5%. For the same molecule, the concentration giving a half-maximal response (EC50) in the assay with SH-SY5Y [3] came out at 40.1 µM; with SH-SY5Y [4] it was 32.3 µM. The “Residual NO production” value in the assay with RAW264.7 worked out at 85.2%.

As to `CC(C)=CCc1c(OCC(=O)Nc2ccc(N3CCOCC3)cn2)ccc2ccc(=O)oc12`, the Activity amounted to 51.4% with SH-SY5Y [2] and 43.5% in the assay with SH-SY5Y [1]. Besides, the concentration giving a half-maximal response (EC50) with SH-SY5Y [3] came out at 9.05 µM; in the assay with SH-SY5Y [4], 16.6 µM. For the same molecule, the “Residual NO production” value with RAW264.7 is 80.3%.

As for `CC(C)=CCc1c(OCC(=O)N2CCN(C(=O)OC(C)(C)C)CC2)ccc2ccc(=O)oc12`, the results for the Activity in the assay on SH-SY5Y [2] and in the assay with SH-SY5Y [1] were 64.6% and 45.7%, respectively. In addition, the inhibition at 1 µM with SH-SY5Y [5] came out at 55.2%. Also, the concentration giving a half-maximal response (EC50) in the assay on SH-SY5Y [3] was 3.27 µM; in the assay with SH-SY5Y [4], 10.3 µM. Moreover, the “Residual NO production” value in the assay with RAW264.7 was 62.8%. In the assay on SH-SY5Y [6], the inhibition at 10 µM was 61.4%.

For the molecule `COc1ccc2c(c1)c(CC(=O)O)c(C)n2C(=O)c1ccc(Cl)cc1` [INDOMETHACIN], the “Residual NO production” value with RAW264.7 is 53.2%.

As for `CC(C)=CCc1c(OCC(=O)N2CCCCC2)ccc2ccc(=O)oc12`, in the assay with SH-SY5Y [1], the Activity came out at 5.5%.
